# From ChEMBL document CHEMBL4842317, “Discovery of novel 3-hydroxyandrosta-5,7-Diene-17-Carboxylic acid derivatives as anti-inflammatory bowel diseases (IBD) agents” (Eur J Med Chem, 2021)
# Calls of active or inactive are those of the source. No cut-off for these calls is given here.
# Key:
# [1] = system: RAW264.7; assay: Antiinflammatory activity against mouse RAW264.7 cells assessed as inhibition of LPS-induced NO production measured after 24 hrs by Griess assay; type: functional, cell-based; settings: RAW264.7, 24 h
# How it was run: (§1)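 RAW 264.7 cells (1 × 10^5 cells/mL) are cultured 24 h, stimulated with LPS (100 ng/mL final), and treated with compounds from 100 μM downward for 24 h in DMEM with 10% FBS. Medium nitrite is measured by Griess reaction (sulfanilamide, naphthylethylenediamine, phosphoric acid, 10 min, room temperature, dark). Mean + SD from three independent experiments.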
# [2] = system: RAW264.7; assay: Antiinflammatory activity against mouse RAW264.7 cells assessed as inhibition of LPS-induced NO production at 20 uM after 24 hrs by Griess assay; type: functional; how it was run: as §1
# [3] = system: RAW264.7; assay: Antiinflammatory activity against mouse RAW264.7 cells assessed as decrease in LPS-induced IL-1beta mRNA expression at 20 uM in presence of LPS by qRT-PCR analysis; type: functional, cell-based
# How it was run: (§2)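 RAW 264.7 cells are grown 12 h in six-well plates, then exposed to LPS (100 ng/ml) plus compound for 8 h. Reverse transcription is followed by SYBR Green qPCR with GAPDH as internal control. Relative expression is calculated by 2^-ΔΔCT versus the untreated control. Mean + SD from three independent experiments.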
# [4] = system: RAW264.7; assay: Antiinflammatory activity against mouse RAW264.7 cells assessed as decrease in LPS-induced NF-kappB mRNA expression at 20 uM in presence of LPS by qRT-PCR analysis; type: functional, cell-based; how it was run: as §2
# [5] = system: RAW264.7; assay: Inhibition of PI3K/Akt signaling in mouse RAW264.7 cells assessed as inhibition of LPS-induced Akt phosphorylation at 1.25 uM in presence of LPS by western blot analysis; type: cell-based
# How it was run: (§3)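 Lysates of LPS-stimulated RAW 264.7 cells (20–30 μg protein) are run on 10% SDS-PAGE, blotted, blocked with 5% milk, probed overnight at 4 °C (1:5,000), then detected with HRP secondary and ECL. Actin, GAPDH or H3 (nuclear fraction) serve as loading controls, with densitometry ratios. Blots are representative of three independent experiments; mean + SD (n = 3).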
# [6] = system: RAW264.7; assay: Inhibition of PI3K/Akt signaling in mouse RAW264.7 cells assessed as inhibition of LPS-induced Akt phosphorylation by measuring increase in Akt level at 1.25 uM in presence of LPS by western blot analysis; type: cell-based; how it was run: as §3
# [7] = system: Mus musculus; assay: Antiinflammatory activity against DSS-induced colitis C57BL/6 mouse model assessed as attenuation of colon length shortening at 50 mg/kg, ip administered for 7 days; type: functional, organism-based; settings: time 7.0 day
# How it was run: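 Male C57BL/6 mice, 6 weeks old, 5 per group, given 3.5% DSS in drinking solution with intraperitoneal drug in saline/castor oil/ethanol/DMSO (70:10:15:5) daily for 7 days. Colons are photographed after sacrifice by cervical dislocation for gross assessment.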
# [8] = system: Mus musculus; assay: Antiinflammatory activity against DSS-induced colitis C57BL/6 mouse assessed as decrease in IL-1beta level in colon at 50 mg/kg, ip administered for 7 days; type: functional, organism-based; settings: time 7.0 day
# How it was run: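 Male C57BL/6 mice, 6 weeks old, 5 per group, given 3.5% DSS solution plus daily intraperitoneal drug (100 μL, in saline/castor oil/ethanol/DMSO 70:10:15:5) for 7 days. Colons collected after sacrifice. IL-1β is normalised per milligram of colonic protein. p-IκB-α and p-p65 in colonic protein are measured by Western blot. Bars give mean + SD.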
# [9] = system: Mus musculus; assay: Antiinflammatory activity against DSS-induced colitis C57BL/6 mouse model assessed as dispersed CD86-positive cells in colon at 25 to 100 mg/kg, ip administered for 7 days by hematoxylin and eosin staining based microscopic analysis; type: functional, organism-based; settings: dose 25-100 mg/kg, time 7.0 day
# How it was run: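 DSS colitis (3.5% DSS, male C57BL/6 mice, n=5 per group) with 7-day intraperitoneal dosing in saline/castor oil/ethanol/DMSO vehicle. Colons are fixed in formalin, paraffin-embedded and stained with H&E (viewed at 200X). Separately, sections undergo CD86 immunohistochemistry (citrate antigen retrieval, 3% H2O2 block, 1:200 primary and HRP secondary, hematoxylin counterstain) viewed at 400X.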
compound,measurement,setting,value
C[C@]12CC[C@H]3[C@@H](CC=C4C[C@@H](O)CC[C@@]43C)[C@@H]1CC[C@@H]2C(=O)n1ccnc1,IC50,[1],6.67 µM
same,inhibition at 20 µM,[2],100%
same,Activity,[3],Active
same,Activity,[4],Active
same,inhibition,[5],Active
same,inhibition,[6],Active
same,Activity,[7],Active
same,Activity,[8],Active
same,Activity,[9],Active
